Test system: Trypanosoma cruzi
Experiment: Percentage of activity against Trypanosoma cruzi at 12.5 uM
Assay type: functional
Conditions: not given
Method in brief: (§1)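 Mouse peritoneal macrophages, 30 000/well, infected after 24 h with about 100 000 T. cruzi trypomastigotes per well plus 2-fold drug dilutions (12.5–1.56 µM). Incubated 4 days at 37 °C, 5% CO2. Methanol-fixed, Giemsa-stained and scored microscopically as % reduction of total parasite load (free trypomastigotes plus intracellular amastigotes) versus untreated controls.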

| Structure (SMILES) | T. cruzi parasite load reduction |
| --- | --- |
| COc1ccc2nc3cc(Cl)ccc3c(NCCCCCCCCCCNc3c4ccc(Cl)cc4nc4ccc(OC)cc34)c2c1 | 99% |
| COc1ccc2nc3cc(Cl)ccc3c(NCCCN(CCCNc3c4ccc(Cl)cc4nc4ccc(OC)cc34)C(=O)CCN3CCNCC3)c2c1 | 90% |

Test system: Trypanosoma cruzi
Experiment: Percentage of activity against Trypanosoma cruzi at 1.56 uM
Assay type: functional
Conditions: not given
Method in brief: as §1

| Structure (SMILES) | Parasite load reduction |
| --- | --- |
| COc1ccc2nc3cc(Cl)ccc3c(NCCCCCCCCNc3c4ccc(Cl)cc4nc4ccc(OC)cc34)c2c1 | 70% |
| COc1ccc2nc3cc(Cl)ccc3c(NCCCCCCCCCCNc3c4ccc(Cl)cc4nc4ccc(OC)cc34)c2c1 | 0% |
| COc1ccc2nc3cc(Cl)ccc3c(NCCCN(CCCNc3c4ccc(Cl)cc4nc4ccc(OC)cc34)C(=O)CCN3CCNCC3)c2c1 | 0% |

Test system: Leishmania infantum
Experiment: Percentage of activity against Leishmania infantum at 1.56 uM
Assay type: functional
Conditions: not given
Method in brief: (§2)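 Starch-stimulated mouse peritoneal macrophages, 30 000/well, infected after 24 h with spleen-derived L. infantum amastigotes (10:1) together with 2-fold drug dilutions (12.5–1.56 µM). Incubated 7 days at 37 °C, 5% CO2. Wright-stained slides scored microscopically as % reduction of total parasite load or of infected macrophages. Uninfected treated cultures judged microscopically for macrophage toxicity.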

| Structure (SMILES) | Antileishmanial activity (% reduction of parasite load) |
| --- | --- |
| COc1ccc2nc3cc(Cl)ccc3c(NCCCCCCCCNc3c4ccc(Cl)cc4nc4ccc(OC)cc34)c2c1 | 70% |
| COc1ccc2nc3cc(Cl)ccc3c(NCCCCCCCCCCNc3c4ccc(Cl)cc4nc4ccc(OC)cc34)c2c1 | 20% |
| COc1ccc2nc3cc(Cl)ccc3c(NCCCN(CCCNc3c4ccc(Cl)cc4nc4ccc(OC)cc34)C(=O)CCN3CCNCC3)c2c1 | 0% |

Test system: Trypanosoma brucei
Experiment: Percentage of activity against Trypanosoma brucei at 3.13 uM
Assay type: functional
Conditions: not given
Method in brief: (§3)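 Bloodstream-form T. brucei in HMI-9 medium, 10 000 parasites/well, exposed to 12.5, 6.25, 3.13 and 1.56 µM drug for 4 days. Read-out is % inhibition of parasite multiplication. Macrophage toxicity judged on mouse primary peritoneal macrophages.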

| Structure (SMILES) | Parasite growth inhibition |
| --- | --- |
| COc1ccc2nc3cc(Cl)ccc3c(NCCCCCCCCNc3c4ccc(Cl)cc4nc4ccc(OC)cc34)c2c1 | 100% |
| COc1ccc2nc3cc(Cl)ccc3c(NCCCCCCCCCCNc3c4ccc(Cl)cc4nc4ccc(OC)cc34)c2c1 | 100% |
| COc1ccc2nc3cc(Cl)ccc3c(NCCCN(CCCNc3c4ccc(Cl)cc4nc4ccc(OC)cc34)C(=O)CCN3CCNCC3)c2c1 | 99% |

Test system: Plasmodium falciparum
Experiment: In vitro sensitivity for Plasmodium falciparum FcB1R
Assay type: functional, organism-based
Conditions: not given
Method in brief: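 Asynchronous P. falciparum cultures in human erythrocytes (0.5% parasitemia, 1% haematocrit) exposed to serially diluted drug for 24 h at 37 °C. [3H]hypoxanthine (0.5 µCi/well) then added for a further 24 h. Uptake compared with drug-free controls on the same plate. IC50 taken from the concentration–response curve, averaged over independent experiments. DMSO ≤0.1%.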

| Structure (SMILES) | IC50 |
| --- | --- |
| COc1ccc2nc3cc(Cl)ccc3c(NCCCCCCCCNc3c4ccc(Cl)cc4nc4ccc(OC)cc34)c2c1 | 19 nM |
| COc1ccc2nc3cc(Cl)ccc3c(NCCCCCCCCCCNc3c4ccc(Cl)cc4nc4ccc(OC)cc34)c2c1 | 57 nM |
| COc1ccc2nc3cc(Cl)ccc3c(NCCCN(CCCNc3c4ccc(Cl)cc4nc4ccc(OC)cc34)C(=O)CCN3CCNCC3)c2c1 | > 500 nM |

Test system: Trypanosoma cruzi
Experiment: Percentage of activity against Trypanosoma cruzi at 6.25 uM Concentration
Assay type: functional
Conditions: not given
Method in brief: as §1

| Structure (SMILES) | Reduction of T. cruzi parasite load |
| --- | --- |
| COc1ccc2nc3cc(Cl)ccc3c(NCCCCCCCCNc3c4ccc(Cl)cc4nc4ccc(OC)cc34)c2c1 | 98% |
| COc1ccc2nc3cc(Cl)ccc3c(NCCCCCCCCCCNc3c4ccc(Cl)cc4nc4ccc(OC)cc34)c2c1 | 70% |
| COc1ccc2nc3cc(Cl)ccc3c(NCCCN(CCCNc3c4ccc(Cl)cc4nc4ccc(OC)cc34)C(=O)CCN3CCNCC3)c2c1 | 0% |

Test system: Trypanosoma brucei
Experiment: Percentage of activity against Trypanosoma brucei at 6.25 uM
Assay type: functional
Conditions: not given
Method in brief: as §3

| Structure (SMILES) | Inhibition of parasite multiplication |
| --- | --- |
| COc1ccc2nc3cc(Cl)ccc3c(NCCCCCCCCNc3c4ccc(Cl)cc4nc4ccc(OC)cc34)c2c1 | 100% |
| COc1ccc2nc3cc(Cl)ccc3c(NCCCCCCCCCCNc3c4ccc(Cl)cc4nc4ccc(OC)cc34)c2c1 | 100% |
| COc1ccc2nc3cc(Cl)ccc3c(NCCCN(CCCNc3c4ccc(Cl)cc4nc4ccc(OC)cc34)C(=O)CCN3CCNCC3)c2c1 | 100% |

Test system: Trypanosoma brucei
Experiment: Percentage of activity against Trypanosoma brucei at 12.5 uM
Assay type: functional
Conditions: not given
Method in brief: as §3

| Structure (SMILES) | Inhibition of parasite multiplication |
| --- | --- |
| COc1ccc2nc3cc(Cl)ccc3c(NCCCCCCCCNc3c4ccc(Cl)cc4nc4ccc(OC)cc34)c2c1 | 100% |
| COc1ccc2nc3cc(Cl)ccc3c(NCCCCCCCCCCNc3c4ccc(Cl)cc4nc4ccc(OC)cc34)c2c1 | 100% |

Test system: MRC5
Experiment: Cytotoxicity on MRC-5 cells at 3.13 uM
Assay type: functional
Conditions: Homo sapiens
Method in brief: (§4)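 MRC-5 human diploid embryonic lung cells seeded at 5 000/well, washed after 24 h, then given 2-fold drug dilutions (25, 12.5, 6.25, 3.13 µM) in RPMI + 5% FCS, final DMSO below 0.5%. Incubated 7 days at 37 °C, 5% CO2. MTT colorimetric read-out, scored as % reduction of absorbance at 540 nm versus untreated controls.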

| Structure (SMILES) | cytotoxicity at 3.13 µM |
| --- | --- |
| COc1ccc2nc3cc(Cl)ccc3c(NCCCCCCCCNc3c4ccc(Cl)cc4nc4ccc(OC)cc34)c2c1 | 20% |
| COc1ccc2nc3cc(Cl)ccc3c(NCCCCCCCCCCNc3c4ccc(Cl)cc4nc4ccc(OC)cc34)c2c1 | 0% |
| COc1ccc2nc3cc(Cl)ccc3c(NCCCN(CCCNc3c4ccc(Cl)cc4nc4ccc(OC)cc34)C(=O)CCN3CCNCC3)c2c1 | 0% |

Test system: Trypanosoma cruzi
Experiment: Percentage of activity against Trypanosoma cruzi at 3.13 uM
Assay type: functional
Conditions: not given
Method in brief: as §1

| Structure (SMILES) | Reduction of T. cruzi parasite load |
| --- | --- |
| COc1ccc2nc3cc(Cl)ccc3c(NCCCCCCCCNc3c4ccc(Cl)cc4nc4ccc(OC)cc34)c2c1 | 90% |
| COc1ccc2nc3cc(Cl)ccc3c(NCCCCCCCCCCNc3c4ccc(Cl)cc4nc4ccc(OC)cc34)c2c1 | 40% |
| COc1ccc2nc3cc(Cl)ccc3c(NCCCN(CCCNc3c4ccc(Cl)cc4nc4ccc(OC)cc34)C(=O)CCN3CCNCC3)c2c1 | 0% |

Test system: Trypanosoma cruzi
Experiment: Percentage of activity against Trypanosoma cruzi at 12.5 uM; Toxic upon mouse primary peritoneal macrophages
Assay type: functional, organism-based
Conditions: not given
Method in brief: as §1

| Structure (SMILES) | Cytotoxicity |
| --- | --- |
| COc1ccc2nc3cc(Cl)ccc3c(NCCCCCCCCNc3c4ccc(Cl)cc4nc4ccc(OC)cc34)c2c1 | Toxic |

Test system: Leishmania infantum
Experiment: Percentage of activity against Leishmania infantum 6.25 uM
Assay type: functional
Conditions: not given
Method in brief: as §2

| Structure (SMILES) | Antileishmanial activity (% reduction of parasite load) |
| --- | --- |
| COc1ccc2nc3cc(Cl)ccc3c(NCCCCCCCCNc3c4ccc(Cl)cc4nc4ccc(OC)cc34)c2c1 | 95% |
| COc1ccc2nc3cc(Cl)ccc3c(NCCCCCCCCCCNc3c4ccc(Cl)cc4nc4ccc(OC)cc34)c2c1 | 90% |
| COc1ccc2nc3cc(Cl)ccc3c(NCCCN(CCCNc3c4ccc(Cl)cc4nc4ccc(OC)cc34)C(=O)CCN3CCNCC3)c2c1 | 0% |

Test system: Trypanosoma brucei
Experiment: Percentage of activity against Trypanosoma brucei at 1.56 uM
Assay type: functional
Conditions: not given
Method in brief: as §3

| Structure (SMILES) | Percent inhibition of parasite multiplication |
| --- | --- |
| COc1ccc2nc3cc(Cl)ccc3c(NCCCCCCCCNc3c4ccc(Cl)cc4nc4ccc(OC)cc34)c2c1 | 100% |
| COc1ccc2nc3cc(Cl)ccc3c(NCCCCCCCCCCNc3c4ccc(Cl)cc4nc4ccc(OC)cc34)c2c1 | 100% |
| COc1ccc2nc3cc(Cl)ccc3c(NCCCN(CCCNc3c4ccc(Cl)cc4nc4ccc(OC)cc34)C(=O)CCN3CCNCC3)c2c1 | 95% |

Test system: Leishmania infantum
Experiment: Percentage of activity against Leishmania infantum at 3.13 uM
Assay type: functional
Conditions: not given
Method in brief: as §2

| Structure (SMILES) | Percent antileishmanial activity (reduction of parasite load) |
| --- | --- |
| COc1ccc2nc3cc(Cl)ccc3c(NCCCCCCCCNc3c4ccc(Cl)cc4nc4ccc(OC)cc34)c2c1 | 90% |
| COc1ccc2nc3cc(Cl)ccc3c(NCCCCCCCCCCNc3c4ccc(Cl)cc4nc4ccc(OC)cc34)c2c1 | 70% |
| COc1ccc2nc3cc(Cl)ccc3c(NCCCN(CCCNc3c4ccc(Cl)cc4nc4ccc(OC)cc34)C(=O)CCN3CCNCC3)c2c1 | 0% |

Test system: MRC5
Experiment: Cytotoxicity on MRC-5 cells at 25 uM
Assay type: functional
Conditions: Homo sapiens
Method in brief: as §4

| Structure (SMILES) | cytotoxicity at 25 µM |
| --- | --- |
| COc1ccc2nc3cc(Cl)ccc3c(NCCCCCCCCNc3c4ccc(Cl)cc4nc4ccc(OC)cc34)c2c1 | 100% |
| COc1ccc2nc3cc(Cl)ccc3c(NCCCCCCCCCCNc3c4ccc(Cl)cc4nc4ccc(OC)cc34)c2c1 | 90% |
| COc1ccc2nc3cc(Cl)ccc3c(NCCCN(CCCNc3c4ccc(Cl)cc4nc4ccc(OC)cc34)C(=O)CCN3CCNCC3)c2c1 | 15% |

Test system: MRC5
Experiment: Cytotoxicity on MRC-5 cells at 6.25 uM
Assay type: functional
Conditions: Homo sapiens
Method in brief: as §4

| Structure (SMILES) | cytotoxicity at 6.25 µM |
| --- | --- |
| COc1ccc2nc3cc(Cl)ccc3c(NCCCCCCCCNc3c4ccc(Cl)cc4nc4ccc(OC)cc34)c2c1 | 100% |
| COc1ccc2nc3cc(Cl)ccc3c(NCCCCCCCCCCNc3c4ccc(Cl)cc4nc4ccc(OC)cc34)c2c1 | 0% |
| COc1ccc2nc3cc(Cl)ccc3c(NCCCN(CCCNc3c4ccc(Cl)cc4nc4ccc(OC)cc34)C(=O)CCN3CCNCC3)c2c1 | 0% |

Test system: Leishmania infantum
Experiment: Percentage of activity against Leishmania infantum at 12.5 uM Concentration; Toxic upon mouse primary peritoneal macrophages
Assay type: functional, organism-based
Conditions: not given
Method in brief: as §2

| Structure (SMILES) | Cytotoxicity |
| --- | --- |
| COc1ccc2nc3cc(Cl)ccc3c(NCCCCCCCCNc3c4ccc(Cl)cc4nc4ccc(OC)cc34)c2c1 | Toxic |
| COc1ccc2nc3cc(Cl)ccc3c(NCCCCCCCCCCNc3c4ccc(Cl)cc4nc4ccc(OC)cc34)c2c1 | Toxic |
| COc1ccc2nc3cc(Cl)ccc3c(NCCCN(CCCNc3c4ccc(Cl)cc4nc4ccc(OC)cc34)C(=O)CCN3CCNCC3)c2c1 | Toxic |

Test system: MRC5
Experiment: Cytotoxicity on MRC-5 cells at 12.5 uM
Assay type: functional
Conditions: Homo sapiens
Method in brief: as §4

| Structure (SMILES) | cytotoxicity at 12.5 µM |
| --- | --- |
| COc1ccc2nc3cc(Cl)ccc3c(NCCCCCCCCNc3c4ccc(Cl)cc4nc4ccc(OC)cc34)c2c1 | 100% |
| COc1ccc2nc3cc(Cl)ccc3c(NCCCCCCCCCCNc3c4ccc(Cl)cc4nc4ccc(OC)cc34)c2c1 | 80% |
| COc1ccc2nc3cc(Cl)ccc3c(NCCCN(CCCNc3c4ccc(Cl)cc4nc4ccc(OC)cc34)C(=O)CCN3CCNCC3)c2c1 | 0% |

— ChEMBL document CHEMBL1133105, “Antimalarial, antitrypanosomal, and antileishmanial activities and cytotoxicity of bis(9-amino-6-chloro-2-methoxyacridines): influence of the linker” (J Med Chem, 2000)
